Values after ≈ are worked out from the molar mass of the structure shown.
test system: Bacillus subtilis; assay: Antibacterial activity against Bacillus subtilis by NCCLS broth microdilution method; assay type: functional; details: not given

Compound	MIC90 [µg/mL]
CON=C1C2CC(C)CC1C(c1ccccc1F)NC2c1ccccc1F (stereo in doubt; 55b)	8 (≈ 21.6 µM)
CON=C1C2CC(C)CC1C(c1ccccc1Cl)NC2c1ccccc1Cl (stereo in doubt; 58b)	32 (≈ 79.3 µM)
GENTAMICIN	16
CON=C1C2CC(C)CC1C(c1cccc(F)c1)NC2c1cccc(F)c1 (stereo in doubt; 56b)	32 (≈ 86.4 µM)

same assay, conditions: Bacillus subtilis; read-out: MIC90

Compound	MIC90 [µg/mL]
CO/N=C1\C2CCCC1(C)C(c1ccccc1Cl)NC2c1ccccc1Cl (configuration not stated)	32 (≈ 79.3 µM)
CC1CC2C(=NO)C(C1)C(c1ccccc1Cl)NC2c1ccccc1Cl (stereo in doubt; 52a)	32 (≈ 82.2 µM)
CC1CC2C(=NO)C(C1)C(c1ccc(F)cc1)NC2c1ccc(F)cc1 (configuration not stated)	64 (≈ 180 µM)
CO/N=C1\C2CCCC1(C)C(c1ccccc1F)NC2c1ccccc1F (configuration not stated)	16 (≈ 43.2 µM)
CC1CC2C(=NO)C(C1)C(c1cccc(F)c1)NC2c1cccc(F)c1 (stereo in doubt; 50a)	128 (≈ 359 µM)
CO/N=C1\C2CCCC1(C)C(c1ccccc1OC)NC2c1ccccc1OC (configuration not stated)	32 (≈ 81.1 µM)
CO/N=C1\C2CCCC1(C)C(c1ccc(F)cc1)NC2c1ccc(F)cc1 (configuration not stated)	32 (≈ 86.4 µM)
CC12CCCC(/C1=N\O)C(c1ccc(F)cc1)NC2c1ccc(F)cc1 (configuration not stated)	64 (≈ 180 µM)

test system: Staphylococcus aureus; assay: Antibacterial activity against Staphylococcus aureus by NCCLS broth microdilution method; assay type: functional; details: not given

Compound	MIC90 [µg/mL]
CON=C1C2CC(C)CC1C(c1ccccc1F)NC2c1ccccc1F (stereo in doubt; 55b)	16 (≈ 43.2 µM)
CON=C1C2CC(C)CC1C(c1ccccc1Cl)NC2c1ccccc1Cl (stereo in doubt; 58b)	8 (≈ 19.8 µM)
GENTAMICIN	4
CON=C1C2CC(C)CC1C(c1cccc(F)c1)NC2c1cccc(F)c1 (stereo in doubt; 56b)	32 (≈ 86.4 µM)

same assay, conditions: Staphylococcus aureus; read-out: MIC90

Compound	MIC90 [µg/mL]
CO/N=C1\C2CCCC1(C)C(c1ccccc1Cl)NC2c1ccccc1Cl (configuration not stated)	4 (≈ 9.92 µM)
CC1CC2C(=NO)C(C1)C(c1ccccc1Cl)NC2c1ccccc1Cl (stereo in doubt; 52a)	16 (≈ 41.1 µM)
CC1CC2C(=NO)C(C1)C(c1ccc(F)cc1)NC2c1ccc(F)cc1 (configuration not stated)	8 (≈ 22.4 µM)
CO/N=C1\C2CCCC1(C)C(c1ccccc1F)NC2c1ccccc1F (configuration not stated)	4 (≈ 10.8 µM)
CC1CC2C(=NO)C(C1)C(c1cccc(F)c1)NC2c1cccc(F)c1 (stereo in doubt; 50a)	32 (≈ 89.8 µM)
CO/N=C1\C2CCCC1(C)C(c1ccccc1OC)NC2c1ccccc1OC (configuration not stated)	32 (≈ 81.1 µM)
CO/N=C1\C2CCCC1(C)C(c1ccc(F)cc1)NC2c1ccc(F)cc1 (configuration not stated)	8 (≈ 21.6 µM)
CC12CCCC(/C1=N\O)C(c1ccc(F)cc1)NC2c1ccc(F)cc1 (configuration not stated)	16 (≈ 44.9 µM)

test system: Klebsiella pneumoniae; assay: Antibacterial activity against Klebsiella pneumoniae by NCCLS broth microdilution method; assay type: functional; details: not given

Compound	MIC90 [µg/mL]
CON=C1C2CC(C)CC1C(c1ccccc1F)NC2c1ccccc1F (stereo in doubt; 55b)	16 (≈ 43.2 µM)
CON=C1C2CC(C)CC1C(c1ccccc1Cl)NC2c1ccccc1Cl (stereo in doubt; 58b)	16 (≈ 39.7 µM)
GENTAMICIN	2
CON=C1C2CC(C)CC1C(c1cccc(F)c1)NC2c1cccc(F)c1 (stereo in doubt; 56b)	64 (≈ 173 µM)

same assay, conditions: Klebsiella pneumoniae; read-out: MIC90

Compound	MIC90 [µg/mL]
CO/N=C1\C2CCCC1(C)C(c1ccccc1Cl)NC2c1ccccc1Cl (configuration not stated)	8 (≈ 19.8 µM)
CC1CC2C(=NO)C(C1)C(c1ccccc1Cl)NC2c1ccccc1Cl (stereo in doubt; 52a)	32 (≈ 82.2 µM)
CC1CC2C(=NO)C(C1)C(c1ccc(F)cc1)NC2c1ccc(F)cc1 (configuration not stated)	32 (≈ 89.8 µM)
CO/N=C1\C2CCCC1(C)C(c1ccccc1F)NC2c1ccccc1F (configuration not stated)	4 (≈ 10.8 µM)
CC1CC2C(=NO)C(C1)C(c1cccc(F)c1)NC2c1cccc(F)c1 (stereo in doubt; 50a)	32 (≈ 89.8 µM)
CO/N=C1\C2CCCC1(C)C(c1ccccc1OC)NC2c1ccccc1OC (configuration not stated)	32 (≈ 81.1 µM)
CO/N=C1\C2CCCC1(C)C(c1ccc(F)cc1)NC2c1ccc(F)cc1 (configuration not stated)	16 (≈ 43.2 µM)
CC12CCCC(/C1=N\O)C(c1ccc(F)cc1)NC2c1ccc(F)cc1 (configuration not stated)	32 (≈ 89.8 µM)

test system: Pseudomonas aeruginosa; assay: Antibacterial activity against Pseudomonas aeruginosa by NCCLS broth microdilution method; assay type: functional; details: not given

Compound	MIC90 [µg/mL]
CC1CC2C(=NO)C(C1)C(c1ccccc1Cl)NC2c1ccccc1Cl (stereo in doubt; 52a)	32 (≈ 82.2 µM)
CON=C1C2CC(C)CC1C(c1ccccc1F)NC2c1ccccc1F (stereo in doubt; 55b)	32 (≈ 86.4 µM)
CON=C1C2CC(C)CC1C(c1ccccc1Cl)NC2c1ccccc1Cl (stereo in doubt; 58b)	16 (≈ 39.7 µM)
GENTAMICIN	16
CON=C1C2CC(C)CC1C(c1cccc(F)c1)NC2c1cccc(F)c1 (stereo in doubt; 56b)	64 (≈ 173 µM)

same assay, conditions: Pseudomonas aeruginosa; read-out: MIC90

Compound	MIC90 [µg/mL]
CO/N=C1\C2CCCC1(C)C(c1ccccc1Cl)NC2c1ccccc1Cl (configuration not stated)	8 (≈ 19.8 µM)
CC1CC2C(=NO)C(C1)C(c1ccc(F)cc1)NC2c1ccc(F)cc1 (configuration not stated)	64 (≈ 180 µM)
CO/N=C1\C2CCCC1(C)C(c1ccccc1F)NC2c1ccccc1F (configuration not stated)	8 (≈ 21.6 µM)
CC1CC2C(=NO)C(C1)C(c1cccc(F)c1)NC2c1cccc(F)c1 (stereo in doubt; 50a)	64 (≈ 180 µM)
CO/N=C1\C2CCCC1(C)C(c1ccccc1OC)NC2c1ccccc1OC (configuration not stated)	64 (≈ 162 µM)
CO/N=C1\C2CCCC1(C)C(c1ccc(F)cc1)NC2c1ccc(F)cc1 (configuration not stated)	16 (≈ 43.2 µM)
CC12CCCC(/C1=N\O)C(c1ccc(F)cc1)NC2c1ccc(F)cc1 (configuration not stated)	64 (≈ 180 µM)

test system: Candida albicans; assay: Antifungal activity against Candida albicans by NCCLS broth microdilution method; assay type: functional; details: not given
Outline: (§1)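 MIC90 was taken as the lowest concentration that inhibited 90% of pathogen growth after incubation, reported in μg/mL. Broth dilution followed the NCCLS reference standards: M27-A for yeasts and the proposed standard for conidium-forming filamentous fungi. Fluconazole was the reference drug.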

Compound	MIC90 [µg/mL]
CC1CC2C(=NO)C(C1)C(c1ccccc1Cl)NC2c1ccccc1Cl (stereo in doubt; 52a)	16 (≈ 41.1 µM)
CON=C1C2CC(C)CC1C(c1ccccc1F)NC2c1ccccc1F (stereo in doubt; 55b)	2 (≈ 5.4 µM)
CON=C1C2CC(C)CC1C(c1ccccc1Cl)NC2c1ccccc1Cl (stereo in doubt; 58b)	4 (≈ 9.92 µM)
CON=C1C2CC(C)CC1C(c1cccc(F)c1)NC2c1cccc(F)c1 (stereo in doubt; 56b)	8 (≈ 21.6 µM)

same assay, conditions: Candida albicans; read-out: MIC90

Compound	MIC90 [µg/mL]
CO/N=C1\C2CCCC1(C)C(c1ccccc1Cl)NC2c1ccccc1Cl (configuration not stated)	32 (≈ 79.3 µM)
CC1CC2C(=NO)C(C1)C(c1ccc(F)cc1)NC2c1ccc(F)cc1 (configuration not stated)	32 (≈ 89.8 µM)
CO/N=C1\C2CCCC1(C)C(c1ccccc1F)NC2c1ccccc1F (configuration not stated)	4 (≈ 10.8 µM)
CC1CC2C(=NO)C(C1)C(c1cccc(F)c1)NC2c1cccc(F)c1 (stereo in doubt; 50a)	128 (≈ 359 µM)
CO/N=C1\C2CCCC1(C)C(c1ccccc1OC)NC2c1ccccc1OC (configuration not stated)	64 (≈ 162 µM)
CO/N=C1\C2CCCC1(C)C(c1ccc(F)cc1)NC2c1ccc(F)cc1 (configuration not stated)	8 (≈ 21.6 µM)
CC12CCCC(/C1=N\O)C(c1ccc(F)cc1)NC2c1ccc(F)cc1 (configuration not stated)	16 (≈ 44.9 µM)

test system: Candida parapsilosis; assay: Antifungal activity against Candida parapsilosis by NCCLS broth microdilution method; assay type: functional; details: not given; outline: as §1

Compound	MIC90 [µg/mL]
CON=C1C2CC(C)CC1C(c1ccccc1F)NC2c1ccccc1F (stereo in doubt; 55b)	2 (≈ 5.4 µM)
CON=C1C2CC(C)CC1C(c1ccccc1Cl)NC2c1ccccc1Cl (stereo in doubt; 58b)	4 (≈ 9.92 µM)
CON=C1C2CC(C)CC1C(c1cccc(F)c1)NC2c1cccc(F)c1 (stereo in doubt; 56b)	16 (≈ 43.2 µM)

same assay, conditions: Lodderomyces parapsilosis; read-out: MIC90

Compound	MIC90 [µg/mL]
CO/N=C1\C2CCCC1(C)C(c1ccccc1Cl)NC2c1ccccc1Cl (configuration not stated)	4 (≈ 9.92 µM)
CC1CC2C(=NO)C(C1)C(c1ccccc1Cl)NC2c1ccccc1Cl (stereo in doubt; 52a)	32 (≈ 82.2 µM)
CC1CC2C(=NO)C(C1)C(c1ccc(F)cc1)NC2c1ccc(F)cc1 (configuration not stated)	64 (≈ 180 µM)
CO/N=C1\C2CCCC1(C)C(c1ccccc1F)NC2c1ccccc1F (configuration not stated)	8 (≈ 21.6 µM)
CC1CC2C(=NO)C(C1)C(c1cccc(F)c1)NC2c1cccc(F)c1 (stereo in doubt; 50a)	64 (≈ 180 µM)
CO/N=C1\C2CCCC1(C)C(c1ccccc1OC)NC2c1ccccc1OC (configuration not stated)	64 (≈ 162 µM)
CO/N=C1\C2CCCC1(C)C(c1ccc(F)cc1)NC2c1ccc(F)cc1 (configuration not stated)	8 (≈ 21.6 µM)
CC12CCCC(/C1=N\O)C(c1ccc(F)cc1)NC2c1ccc(F)cc1 (configuration not stated)	32 (≈ 89.8 µM)

test system: Aspergillus niger; assay: Antifungal activity against Aspergillus niger by NCCLS broth microdilution method; assay type: functional; details: not given; outline: as §1

Compound	MIC90 [µg/mL]
CC1CC2C(=NO)C(C1)C(c1ccccc1Cl)NC2c1ccccc1Cl (stereo in doubt; 52a)	> 128
CON=C1C2CC(C)CC1C(c1ccccc1F)NC2c1ccccc1F (stereo in doubt; 55b)	2 (≈ 5.4 µM)
CON=C1C2CC(C)CC1C(c1ccccc1Cl)NC2c1ccccc1Cl (stereo in doubt; 58b)	2 (≈ 4.96 µM)
CON=C1C2CC(C)CC1C(c1cccc(F)c1)NC2c1cccc(F)c1 (stereo in doubt; 56b)	16 (≈ 43.2 µM)

same assay, conditions: Aspergillus niger; read-out: MIC90

Compound	MIC90 [µg/mL]
CO/N=C1\C2CCCC1(C)C(c1ccccc1Cl)NC2c1ccccc1Cl (configuration not stated)	16 (≈ 39.7 µM)
CC1CC2C(=NO)C(C1)C(c1ccc(F)cc1)NC2c1ccc(F)cc1 (configuration not stated)	64 (≈ 180 µM)
CO/N=C1\C2CCCC1(C)C(c1ccccc1F)NC2c1ccccc1F (configuration not stated)	16 (≈ 43.2 µM)
CC1CC2C(=NO)C(C1)C(c1cccc(F)c1)NC2c1cccc(F)c1 (stereo in doubt; 50a)	64 (≈ 180 µM)
CO/N=C1\C2CCCC1(C)C(c1ccccc1OC)NC2c1ccccc1OC (configuration not stated)	128 (≈ 324 µM)
CO/N=C1\C2CCCC1(C)C(c1ccc(F)cc1)NC2c1ccc(F)cc1 (configuration not stated)	32 (≈ 86.4 µM)
CC12CCCC(/C1=N\O)C(c1ccc(F)cc1)NC2c1ccc(F)cc1 (configuration not stated)	64 (≈ 180 µM)

test system: Cryptococcus neoformans; assay: Antifungal activity against Cryptococcus neoformans by NCCLS broth microdilution method; assay type: functional; details: not given; outline: as §1

Compound	MIC90 [µg/mL]
CON=C1C2CC(C)CC1C(c1ccccc1F)NC2c1ccccc1F (stereo in doubt; 55b)	4 (≈ 10.8 µM)
CON=C1C2CC(C)CC1C(c1ccccc1Cl)NC2c1ccccc1Cl (stereo in doubt; 58b)	2 (≈ 4.96 µM)
CON=C1C2CC(C)CC1C(c1cccc(F)c1)NC2c1cccc(F)c1 (stereo in doubt; 56b)	32 (≈ 86.4 µM)

same assay, conditions: Cryptococcus neoformans; read-out: MIC90

Compound	MIC90 [µg/mL]
CO/N=C1\C2CCCC1(C)C(c1ccccc1Cl)NC2c1ccccc1Cl (configuration not stated)	4 (≈ 9.92 µM)
CC1CC2C(=NO)C(C1)C(c1ccccc1Cl)NC2c1ccccc1Cl (stereo in doubt; 52a)	32 (≈ 82.2 µM)
CC1CC2C(=NO)C(C1)C(c1ccc(F)cc1)NC2c1ccc(F)cc1 (configuration not stated)	32 (≈ 89.8 µM)
CO/N=C1\C2CCCC1(C)C(c1ccccc1F)NC2c1ccccc1F (configuration not stated)	8 (≈ 21.6 µM)
CC1CC2C(=NO)C(C1)C(c1cccc(F)c1)NC2c1cccc(F)c1 (stereo in doubt; 50a)	> 128
CO/N=C1\C2CCCC1(C)C(c1ccccc1OC)NC2c1ccccc1OC (configuration not stated)	128 (≈ 324 µM)
CO/N=C1\C2CCCC1(C)C(c1ccc(F)cc1)NC2c1ccc(F)cc1 (configuration not stated)	16 (≈ 43.2 µM)
CC12CCCC(/C1=N\O)C(c1ccc(F)cc1)NC2c1ccc(F)cc1 (configuration not stated)	32 (≈ 89.8 µM)

Reference: ChEMBL document CHEMBL1154956, “Stereospecific synthesis of oximes and oxime ethers of 3-azabicycles: A SAR study towards antimicrobial agents” (2010)
